ChEMBL document CHEMBL1152649, “Synthesis, cytotoxicity and human telomerase inhibition activities of a series of 1,2-heteroannelated anthraquinones and anthra[1,2-d]imidazole-6,11-dione homologues” (2009)

What was measured:
UACC-257 = assay: Antiproliferative activity against human UACC257 cells assessed as cell growth at 10 uM; format: functional; conditions: read-out: Activity
Outline: (§1)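 NCI 60 cell line panel, single dose (10^-5 M), run per the Developmental Therapeutics Program protocol (one dose mean graph). Each result is the growth percentage of treated cells relative to untreated control cells.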

SK-MEL-5 = assay: Antiproliferative activity against human SK-MEL-5 cells assessed as cell growth at 10 uM; format: functional; conditions: read-out: Activity
Outline: (§2)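 NCI 60 cell line panel, single-dose screen (10^-5 M) run by the developmental therapeutics program protocol. Results are given as growth percent of treated cells relative to untreated control cells for each line.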

[1] = biological target: Telomerase reverse transcriptase (Homo sapiens) (UniProt O14746); assay: Inhibition of TERT in human H1299 cells assessed as residual transcriptional activity at 100 uM after 24 hrs by SEAP reporter gene assay; values are per cent of control
Chain of Telomerase reverse transcriptase (Homo sapiens) (O14746 whole entry): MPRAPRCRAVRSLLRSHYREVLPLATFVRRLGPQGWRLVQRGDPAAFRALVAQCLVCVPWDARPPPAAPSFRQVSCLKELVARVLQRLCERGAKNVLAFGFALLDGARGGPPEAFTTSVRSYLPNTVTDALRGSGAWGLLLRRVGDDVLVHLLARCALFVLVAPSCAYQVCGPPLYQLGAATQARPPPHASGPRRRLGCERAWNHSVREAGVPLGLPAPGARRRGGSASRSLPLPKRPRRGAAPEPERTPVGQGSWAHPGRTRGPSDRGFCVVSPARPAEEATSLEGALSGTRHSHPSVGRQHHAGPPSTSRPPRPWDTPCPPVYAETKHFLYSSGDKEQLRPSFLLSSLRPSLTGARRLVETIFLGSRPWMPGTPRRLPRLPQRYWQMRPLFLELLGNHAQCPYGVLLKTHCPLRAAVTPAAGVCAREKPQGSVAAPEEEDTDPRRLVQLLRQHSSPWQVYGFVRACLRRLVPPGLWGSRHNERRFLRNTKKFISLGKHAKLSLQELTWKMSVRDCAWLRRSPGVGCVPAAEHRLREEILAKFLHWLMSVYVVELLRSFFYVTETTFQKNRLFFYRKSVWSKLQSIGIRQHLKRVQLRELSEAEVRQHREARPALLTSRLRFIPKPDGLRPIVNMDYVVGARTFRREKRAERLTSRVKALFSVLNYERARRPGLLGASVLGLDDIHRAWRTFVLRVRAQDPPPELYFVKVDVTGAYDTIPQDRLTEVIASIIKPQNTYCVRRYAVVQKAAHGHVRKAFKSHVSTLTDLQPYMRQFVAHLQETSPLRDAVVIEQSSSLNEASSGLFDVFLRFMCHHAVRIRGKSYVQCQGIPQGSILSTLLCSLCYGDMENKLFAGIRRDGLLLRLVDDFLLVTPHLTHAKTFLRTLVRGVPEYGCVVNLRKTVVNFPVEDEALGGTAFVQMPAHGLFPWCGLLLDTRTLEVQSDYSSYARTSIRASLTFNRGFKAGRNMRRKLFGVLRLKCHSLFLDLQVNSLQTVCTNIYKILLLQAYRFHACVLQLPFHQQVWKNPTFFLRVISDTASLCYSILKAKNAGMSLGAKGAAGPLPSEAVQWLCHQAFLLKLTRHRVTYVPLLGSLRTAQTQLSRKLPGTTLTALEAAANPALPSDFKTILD

TK-10 = assay: Antiproliferative activity against human TK10 cells assessed as cell growth at 10 uM; format: functional; conditions: read-out: Activity; outline: as §1
SF-539 = assay: Antiproliferative activity against human SF539 cells assessed as cell growth at 10 uM; format: functional; conditions: read-out: Activity; outline: as §2
CAKI-1 = assay: Antiproliferative activity against human Caki1 cells assessed as cell growth at 10 uM; format: functional; conditions: read-out: Activity; outline: as §2
OVCAR-3 = assay: Antiproliferative activity against human OVCAR-3 cells assessed as cell growth at 10 uM; format: functional; conditions: read-out: Activity; outline: as §2
786-0 = assay: Antiproliferative activity against human 786-0 cells assessed as cell growth at 10 uM; format: functional; conditions: read-out: Activity; outline: as §2
HCC 2998 = assay: Antiproliferative activity against human HCC2998 cells assessed as cell growth at 10 uM; format: functional; conditions: read-out: Activity; outline: as §2
Malme-3M = assay: Antiproliferative activity against human MALME-3M cells assessed as cell growth at 10 uM; format: functional; conditions: read-out: Activity; outline: as §2
SK-MEL-28 = assay: Antiproliferative activity against human SK-MEL-28 cells assessed as cell growth at 10 uM; format: functional; conditions: read-out: Activity; outline: as §2
LOX IMVI = assay: Antiproliferative activity against human LOXIMVI cells assessed as cell growth at 10 uM; format: functional; conditions: read-out: Activity; outline: as §2
T47D = assay: Antiproliferative activity against human T47D cells assessed as cell growth at 10 uM; format: functional; conditions: read-out: Activity; outline: as §1
K562 = assay: Antiproliferative activity against human K562 cells assessed as cell growth at 10 uM; format: functional; conditions: read-out: Activity; outline: as §2
NCI-H226 = assay: Antiproliferative activity against human NCI-H226 cells assessed as cell growth at 10 uM; format: functional; conditions: read-out: Activity; outline: as §2
COLO 205 = assay: Antiproliferative activity against human COLO205 cells assessed as cell growth at 10 uM; format: functional; conditions: read-out: Activity; outline: as §2
A549 = assay: Antiproliferative activity against human A549 cells assessed as cell growth at 10 uM; format: functional; conditions: read-out: Activity; outline: as §2
[2] = biological target: Telomerase reverse transcriptase (Homo sapiens) (UniProt O14746); assay: Inhibition of TERT in human H1299 cells assessed as residual transcriptional activity at 10 uM after 24 hrs by SEAP reporter gene assay; values are per cent of control
EKVX = assay: Antiproliferative activity against human EKVX cells assessed as cell growth at 10 uM; format: functional; conditions: read-out: Activity; outline: as §2
CCRF-CEM = assay: Antiproliferative activity against human CCRF-CEM cells assessed as cell growth at 10 uM; format: functional; conditions: read-out: Activity; outline: as §2
A498 = assay: Antiproliferative activity against human A498 cells assessed as cell growth at 10 uM; format: functional; conditions: read-out: Activity; outline: as §2
DU-145 = assay: Antiproliferative activity against human DU145 cells assessed as cell growth at 10 uM; format: functional; conditions: read-out: Activity; outline: as §2
SR = assay: Antiproliferative activity against human SR cells assessed as cell growth at 10 uM; format: functional; conditions: read-out: Activity; outline: as §1
HCT-15 = assay: Antiproliferative activity against human HCT15 cells assessed as cell growth at 10 uM; format: functional; conditions: read-out: Activity; outline: as §2
SK-MEL-2 = assay: Antiproliferative activity against human SK-MEL-2 cells assessed as cell growth at 10 uM; format: functional; conditions: read-out: Activity; outline: as §2
SW-620 = assay: Antiproliferative activity against human SW620 cells assessed as cell growth at 10 uM; format: functional; conditions: read-out: Activity; outline: as §1
SNB-75 = assay: Antiproliferative activity against human SNB75 cells assessed as cell growth at 10 uM; format: functional; conditions: read-out: Activity; outline: as §1
UACC-62 = assay: Antiproliferative activity against human UACC62 cells assessed as cell growth at 10 uM; format: functional; conditions: read-out: Activity; outline: as §1
OVCAR-4 = assay: Antiproliferative activity against human OVCAR4 cells assessed as cell growth at 10 uM; format: functional; conditions: read-out: Activity; outline: as §2
NCI-H460 = assay: Antiproliferative activity against human NCI-H460 cells assessed as cell growth at 10 uM; format: functional; conditions: read-out: Activity; outline: as §2
HOP-92 = assay: Antiproliferative activity against human HOP92 cells assessed as cell growth at 10 uM; format: functional; conditions: read-out: Activity; outline: as §2
HCT-116 = assay: Antiproliferative activity against human HCT116 cells assessed as cell growth at 10 uM; format: functional; conditions: read-out: Activity; outline: as §2
NCI-H23 = assay: Antiproliferative activity against human NCI-H23 cells assessed as cell growth at 10 uM; format: functional; conditions: read-out: Activity; outline: as §2
UO-31 = assay: Antiproliferative activity against human UO31 cells assessed as cell growth at 10 uM; format: functional; conditions: read-out: Activity; outline: as §1
PC-3 = assay: Antiproliferative activity against human PC3 cells assessed as cell growth at 10 uM; format: functional; conditions: read-out: Activity; outline: as §2
OVCAR-5 = assay: Antiproliferative activity against human OVCAR5 cells assessed as cell growth at 10 uM; format: functional; conditions: read-out: Activity; outline: as §2
KM12 = assay: Antiproliferative activity against human KM12 cells assessed as cell growth at 10 uM; format: functional; conditions: read-out: Activity; outline: as §2
[3] = Cytotoxicity against human H1299 cells at 100 uM after 48 hrs by MTT assay; format: functional; conditions: NCI-H1299, 48 h
Outline: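 H1299 non-small cell lung cancer cells were grown in RPMI 1640 with 10% FBS, penicillin and streptomycin at 37 °C under 5% CO2. About 2 × 10³ cells per well were seeded and left 24 h. Compounds were dissolved fresh in DMSO, diluted into complete medium and applied for 48 h. MTT was then added for 4 h at 37 °C, followed by lysis buffer (20% SDS, 50% DMF) for 16 h, and absorbance was read at 550 nm.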

[4] = Antiproliferative activity against human Hs 578T cells assessed as cell growth at 10 uM; format: functional; conditions: read-out: Activity; outline: as §2
M14 = assay: Antiproliferative activity against human M14 cells assessed as cell growth at 10 uM; format: functional; conditions: read-out: Activity; outline: as §2
ACHN = assay: Antiproliferative activity against human ACHN cells assessed as cell growth at 10 uM; format: functional; conditions: read-out: Activity; outline: as §2
SF-268 = assay: Antiproliferative activity against human SF268 cells assessed as cell growth at 10 uM; format: functional; conditions: read-out: Activity; outline: as §2
OVCAR-8 = assay: Antiproliferative activity against human OVCAR8 cells assessed as cell growth at 10 uM; format: functional; conditions: read-out: Activity; outline: as §2
NCI-H322M = assay: Antiproliferative activity against human NCI-H322M cells assessed as cell growth at 10 uM; format: functional; conditions: read-out: Activity; outline: as §2
SN12C = assay: Antiproliferative activity against human SN12C cells assessed as cell growth at 10 uM; format: functional; conditions: read-out: Activity; outline: as §2
SNB-19 = assay: Antiproliferative activity against human SNB19 cells assessed as cell growth at 10 uM; format: functional; conditions: read-out: Activity; outline: as §2
HT-29 = assay: Antiproliferative activity against human HT-29 cells assessed as cell growth at 10 uM; format: functional; conditions: read-out: Activity; outline: as §2

## N#Cc1ccc(-c2nc3ccc4c(c3[nH]2)C(=O)c2ccccc2C4=O)cc1
UACC-257
  growth at 10 µM: 105%
SK-MEL-5
  growth at 10 µM: 103%
[1]
  residual activity: 30%
TK-10
  growth at 10 µM: 180%
SF-539
  growth at 10 µM: 104%
CAKI-1
  growth at 10 µM: 110%
OVCAR-3
  growth at 10 µM: 111%
786-0
  growth at 10 µM: 124%
HCC 2998
  growth at 10 µM: 74.7%
Malme-3M
  growth at 10 µM: 201%
SK-MEL-28
  growth at 10 µM: 115%
LOX IMVI
  growth at 10 µM: 101%
T47D
  growth at 10 µM: 85.1%
K562
  growth at 10 µM: 54.9%
NCI-H226
  growth at 10 µM: 103%
COLO 205
  growth at 10 µM: 113%
A549
  growth at 10 µM: 106%
[2]
  residual activity: 83%
EKVX
  growth at 10 µM: 99.8%
CCRF-CEM
  growth at 10 µM: 117%
A498
  growth at 10 µM: 96.2%
DU-145
  growth at 10 µM: 97.7%
SR
  growth at 10 µM: 84.1%
HCT-15
  growth at 10 µM: 101%
SK-MEL-2
  growth at 10 µM: 22.5%
SW-620
  growth at 10 µM: 89.4%
SNB-75
  growth at 10 µM: 63.2%
UACC-62
  growth at 10 µM: 104%
OVCAR-4
  growth at 10 µM: 101%
NCI-H460
  growth at 10 µM: 105%
HOP-92
  growth at 10 µM: 56.2%
HCT-116
  growth at 10 µM: 79.8%
NCI-H23
  growth at 10 µM: 90.9%
UO-31
  growth at 10 µM: 80.4%
PC-3
  growth at 10 µM: 109%
OVCAR-5
  growth at 10 µM: 98.1%
KM12
  growth at 10 µM: 98.6%
[3]
  viability at 100 µM: 19%
[4]
  growth at 10 µM: 102%
M14
  growth at 10 µM: 243%
ACHN
  growth at 10 µM: 111%
SF-268
  growth at 10 µM: 99.2%
OVCAR-8
  growth at 10 µM: 98.9%
NCI-H322M
  growth at 10 µM: 127%
SN12C
  growth at 10 µM: 105%
SNB-19
  growth at 10 µM: 97.8%
HT-29
  growth at 10 µM: 86.4%
